The source made the active and inactive calls. No cut-off for these calls is given here.
Assays:
[1] = Selectivity index, ratio of EC50 for murine macrophage J774 cells to EC50 for Trypanosoma brucei brucei 427 bloodstream forms; format: toxicity; conditions: mouse; read-out: Ratio EC50
[2] = system: Trypanosoma brucei brucei; assay: Antitrypanosomal activity against Trypanosoma brucei brucei 427 bloodstream forms assessed as induction of membrane damage at 310 nM after 2 to 4 hrs by propidium iodide dye based flow cytometry; format: functional
In short: (§1)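 Bloodstream strain 427 at 5x10^5/mL in triplicate, exposed to 310, 155 or 77.5 nM, 0.001% v/v Triton X-100, 15 µM nifurtimox or 1% v/v DMSO. Incubated 0.5, 1, 2 or 4 h, then diluted into PBS/1% glucose. PI added at 2 µg/mL just before flow cytometry. Result is % PI-positive cells, mean ± SD (n=3), with one-way ANOVA and Dunnett's test against DMSO.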

[3] = system: Trypanosoma brucei brucei; assay: Antitrypanosomal activity against Trypanosoma brucei brucei 427 bloodstream forms assessed as induction of membrane damage at 310 nM after 1 hr by propidium iodide dye based flow cytometry; format: functional; in short: as §1
[4] = system: Trypanosoma brucei brucei; assay: Antitrypanosomal activity against Trypanosoma brucei brucei 427 bloodstream forms assessed as induction of mitochondrial damage at 0.31 uM preincubated for 30 mins followed by addition of Mitotracker red CM-H2XRos further incubated for 30 mins and measured by epifluorescence microscopy; format: functional
In short: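 Strain 427 at 1x10^6/mL treated with 0.31 µM test compound for 30 min. MitoTracker Red CM-H2XRos then added at 250 nM for 30 min more. Cells centrifuged, PBS-washed, fixed in 4% paraformaldehyde for 18 min, mounted with DAPI. Mitochondrial morphology and staining intensity compared with 1% DMSO-treated cells by fluorescence microscopy.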

[5] = system: Trypanosoma brucei brucei; assay: Antitrypanosomal activity against Trypanosoma brucei brucei 427 bloodstream forms after 24 hrs by propidium iodide dye based flow cytometry; format: functional; conditions: Trypanosoma brucei, 427, 24 h
In short: (§2)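 Bloodstream T. b. brucei 427 grown in HMI-9 with 10% FBS, penicillin/streptomycin, 37 °C, 5% CO2. Exponential-phase cells seeded at 5x10^5/mL; compounds added from DMSO stocks, 1% v/v DMSO final. […] Exposure 24 h, then diluted into PBS/1% glucose with 2 µg/mL PI and counted by flow cytometry. Viability given as % of DMSO-treated cell count.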

[6] = system: Trypanosoma brucei brucei; assay: Antitrypanosomal activity against Trypanosoma brucei brucei 427 bloodstream forms assessed as induction of membrane damage at 77.5 to 310 nM by propidium iodide dye based flow cytometry; format: functional; conditions: TDE = time-dependent effect; in short: as §1
[7] = system: Trypanosoma brucei brucei; assay: (§3) Antitrypanosomal activity against Trypanosoma brucei brucei 427 bloodstream forms infected CHO-K1 cells expressing redox biosensor hGrx-roGFP2 assessed as induction of hGrx-roGFP2 oxidation at 77.5 to 310 nM after 1 hr by flow cytometric method; format: functional
In short: (§4)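 Parasites induced with oxytetracycline for 24 h, then moved to 1x10^6/200 µL without inducer. Treated in triplicate for 1 h at 37 °C with 78–310 nM test compound, 1 mM menadione, 15 µM nifurtimox, 1 mM DTT or 1% DMSO. Half then given 1 mM DTT for 30 min more. PI at 2 µg/mL added; biosensor read at 488/530 nm in PI-negative cells only, as % reduction relative to DMSO.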

[8] = system: Trypanosoma brucei brucei; assay: as §3, with “preincubated for” for “after”, “hr followed by DTT addition measured after 30 mins” for “hr”; format: functional; in short: as §4
[9] = system: Trypanosoma brucei brucei; assay: Inhibition of Trypanosoma brucei brucei recombinant trypanothione synthetase using GSH/spermididine as substrate assessed as residual activity by measuring phosphate release from ATP at 30 uM after 15 mins by Biomol Green reagent based assay relative to control
Trypanosoma cruzi = assay: Inhibition of Trypanosoma cruzi recombinant trypanothione synthetase using GSH/spermididine as substrate assessed as residual activity by measuring phosphate release from ATP at 30 uM after 15 mins by Biomol Green reagent based assay relative to control
Leishmania infantum = assay: Inhibition of Leishmania infantum recombinant trypanothione synthetase using GSH/spermididine as substrate assessed as residual activity by measuring phosphate release from ATP at 30 uM after 15 mins by Biomol Green reagent based assay relative to control
[10] = system: Trypanosoma brucei brucei; assay: (§5) Antitrypanosomal activity against Trypanosoma brucei brucei 427 bloodstream forms infected CHO-K1 cells expressing redox biosensor rxYFP assessed as induction of rxYFP oxidation at 1 to 10 uM after 1 hr by propidium iodide based flow cytometry relative to control; format: functional
In short: (§6)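 CHO-K1 cells expressing rxYFP in DMEM with 10% FCS, given 400 µg/mL zeocin 48 h before the assay. Trypsinized cells seeded at 8x10^5/mL and treated in triplicate for 1 h at 37 °C with 1, 5 or 10 µM test compound, 1 mM menadione, H2O2 or DTT, or 1% DMSO. Some wells then given 1 mM DTT for 30 min. PI-negative cells analysed by flow cytometry (488/530 nm), as % reduction relative to DMSO.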

[11] = system: Trypanosoma brucei brucei; assay: Antitrypanosomal activity against Trypanosoma brucei brucei 427 bloodstream forms assessed as decrease in parasite levels with discrete lysosomal signal at 0.31 uM preincubated for 30 mins followed by addition of Lysotracker red DND-99 further incubated for 30 mins and measured by epifluorescence microscopy relative to control; format: functional
[12] = system: Trypanosoma brucei brucei; assay: Antitrypanosomal activity against Trypanosoma brucei brucei 427 bloodstream forms assessed as increase in intracellular free iron level at 3.1 uM after 1 hr by PhenGreen SK diacetate reagent based flow cytometry; format: functional
In short: (§7)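 Strain 427 at 2x10^6/mL in triplicate with 3.1 µM test compound, with or without 10 or 100 µM deferoxamine or bipyridine; 1% DMSO control. After 40 min at 37 °C/5% CO2, PhenGreen SK diacetate added at 10 µM for 20 min more. Cells diluted in PBS/1% glucose and probe fluorescence (ex 488 nm) read by flow cytometry; mean ± SD (n=3).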

[13] = system: Trypanosoma brucei brucei; assay: Antitrypanosomal activity against Trypanosoma brucei brucei 427 bloodstream forms assessed as induction of membrane damage at 155 nM after 2 to 4 hrs by propidium iodide dye based flow cytometry; format: functional; in short: as §1
[14] = system: Trypanosoma brucei brucei; assay: as §5, with “at” for “at 1 to”, “preincubated for” for “after”, “hr followed by DTT addition measured after 30 mins” for “hr”; format: functional; in short: as §6
[15] = system: Trypanosoma brucei brucei; assay: Antitrypanosomal activity against Trypanosoma brucei brucei 427 bloodstream forms assessed as increase in intracellular free iron level at 3.1 uM co-incubated with DFO after 1 hr by PhenGreen SK diacetate reagent based flow cytometry; format: functional, cell-based; in short: as §7
[16] = system: Trypanosoma brucei brucei; assay: Antitrypanosomal activity against Trypanosoma brucei brucei 427 bloodstream forms assessed as induction of membrane damage at 310 nM after 2 hrs by propidium iodide dye based flow cytometry relative to control; format: functional; in short: as §1
[17] = system: Trypanosoma brucei brucei; assay: (§8) Antitrypanosomal activity against Trypanosoma brucei brucei 427 bloodstream forms assessed as induction of membrane damage at 310 nM after 3 hrs by propidium iodide dye based flow cytometry relative to control; format: functional
[18] = system: Trypanosoma brucei brucei; assay: as §8, with “nM parasite preincubated with 125 to 500 uM DFO for 3 hrs followed by test compound addition measured” for “nM”; format: functional
In short: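 Strain 427 at 1x10^6/mL in triplicate at 37 °C. Arm A: 0.31 µM test compound with 100 µM DFO or bipyridine for 2 h. Arm B: DFO at 125–500 µM for 3 h, then 0.31 µM test compound for a further 3 h. Membrane integrity read by PI staining and flow cytometry; mean ± SD (n=3).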

[19] = system: Trypanosoma brucei brucei; assay: Antitrypanosomal activity against Trypanosoma brucei brucei 427 bloodstream forms assessed as membrane damage in presence of bipyridine at 0.31 uM after 2 hr by propidium iodide staining-based flow cytometry
[20] = system: Trypanosoma brucei brucei; assay: Antitrypanosomal activity against Trypanosoma brucei brucei 427 bloodstream forms assessed as increase in intracellular free iron level at 3.1 uM co-incubated with bipyridine for 1 hr by PhenGreen SK diacetate reagent based flow cytometry
[21] = system: Trypanosoma brucei brucei; assay: Antitrypanosomal activity against Trypanosoma brucei brucei 427 bloodstream forms infected CHO-K1 cells expressing redox biosensor hGrx-roGFP2 assessed as induction of hGrx-roGFP2 oxidation at 1 mM after 1 hr by flow cytometric method; format: functional; in short: as §4
[22] = system: Trypanosoma brucei brucei; assay: Antitrypanosomal activity against Trypanosoma brucei brucei 427 bloodstream forms infected CHO-K1 cells expressing redox biosensor hGrx-roGFP2 assessed as induction of hGrx-roGFP2 oxidation at 1 mM preincubated for 1 hr followed by DTT addition measured after 30 mins by flow cytometric method; format: functional; in short: as §4
[23] = system: Trypanosoma brucei brucei; assay: (§9) Antitrypanosomal activity against Trypanosoma brucei brucei 427 bloodstream forms infected CHO-K1 cells expressing redox biosensor rxYFP assessed as induction of rxYFP oxidation at 1 mM after 1 hr by propidium iodide based flow cytometry relative to control; format: functional; in short: as §6
[24] = system: Trypanosoma brucei brucei; assay: as §9, with “preincubated for” for “after”, “hr followed by DTT addition measured after 30 mins” for “hr”; format: functional; in short: as §6
[25] = system: Trypanosoma brucei brucei; assay: Antitrypanosomal activity against Trypanosoma brucei brucei 427 bloodstream forms at 5 uM after 24 hrs by propidium iodide dye based flow cytometry; format: functional; conditions: for inhibition of growth at 5 µM: Trypanosoma brucei, 427, 24 h, read-out: GI; in short: as §2
[26] = system: Trypanosoma brucei brucei; assay: Antitrypanosomal activity against Trypanosoma brucei brucei 427 bloodstream forms at 30 uM after 24 hrs by propidium iodide dye based flow cytometry; format: functional; in short: as §2

Structure (SMILES) | EC50 [5] | Activity [9] | Activity (Trypanosoma cruzi) | Activity (Leishmania infantum) | selectivity ratio [1] | other results
CCOC(=O)c1csc(NC(=O)c2csc(NC(=O)c3csc(NC(=O)OC(C)(C)C)n3)n2)n1 | 0.31 µM | 120% | 126% | 106% | 16.5 | Activity [2]: 80 - 90%; Activity [3]: 10%; Activity [4]: inactive; Activity [6]: Tde; Activity [7]: 10%; Activity [8]: inactive; Activity [10]: 10%; fold change (FC) [11]: >3; Activity [12]: 50%; Activity [13]: Active; Activity [14]: inactive; Activity [15]: inactive; Activity [16]: 87%; Activity [17]: 80%; Activity [18]: 40 - 67%; Activity [19]: 47%; Activity [20]: inactive
CCOC(=O)c1csc(NC(=O)c2csc(NC(=O)c3csc(NC(C)=O)n3)n2)n1 | 5.4 µM | 93.7% | 96.3% | 105% | 29.1 | –
CC1=CC(=O)c2ccccc2C1=O [MENADIONE] | – | – | – | – | – | Activity [21]: 21%; Activity [22]: inactive; Activity [23]: 70%; Activity [24]: inactive
CC(=O)Nc1nc(C(=O)Nc2nc(C(=O)O)cs2)cs1 | – | 108% | 99% | 102% | – | inhibition of growth at 5 µM [25]: 20%
CC(=O)Nc1nc(C(=O)Nc2nc(C(=O)Nc3nc(C(=O)O)cs3)cs2)cs1 | – | 103% | 102% | 83.6% | – | growth inhibition (GI) [25]: inactive; Activity [26]: inactive
CC1CS(=O)(=O)CCN1/N=C/c1ccc([N+](=O)[O-])o1 (stereo not drawn) [NIFURTIMOX] | 15 µM | – | – | – | 10 | –
CC(C)(C)OC(=O)Nc1nc(C(=O)Nc2nc(C(=O)Nc3nc(C(=O)O)cs3)cs2)cs1 | – | 112% | 112% | 116% | – | inhibition of growth at 5 µM [25]: 22.7%
CC(C)(C)OC(=O)Nc1nc(C(=O)Nc2nc(C(=O)O)cs2)cs1 | – | 100% | 105% | 89.9% | – | inhibition of growth at 5 µM [25]: 10.8%
O=c1[nH]c2cc3no[n+]([O-])c3cc2[nH]1 | – | – | 64.9% | – | – | –
OO [HYDROGEN PEROXIDE] | – | – | – | – | – | Activity [23]: 25%; Activity [24]: inactive
CNCCNC(=O)CN1C(=O)Cc2c([nH]c3ccc(Br)cc23)-c2ccc(Cl)cc21 | – | 49.4% | – | 57.1% | – | –
O[C@H](CS)[C@H](O)CS | – | – | – | – | – | Activity [21]: inactive

Continued, in another order:

EC50 [5] | Activity [9] | Activity (Trypanosoma cruzi) | Activity (Leishmania infantum) | Structure (SMILES) | selectivity ratio [1] | other results
5 µM | 112% | 102% | 110% | CCOC(=O)c1csc(NC(=O)c2csc(NC(=O)c3csc(C)n3)n2)n1 | 10.5 | –
– | 95.2% | 99.7% | 98.5% | CCOC(=O)c1csc(NC(=O)c2csc(C)n2)n1 | – | growth inhibition (GI) [25]: inactive
– | 111% | 97.5% | 89.5% | CCOC(=O)c1csc(NC(=O)c2csc(N)n2)n1 | – | inhibition of growth at 5 µM [25]: 25.6%
5.5 µM | 100% | 96.2% | 99.8% | CCOC(=O)c1csc(NC(=O)c2csc(NC(=O)c3csc(N)n3)n2)n1 | 19.6 | –
13.7 µM | 111% | 96.4% | 102% | CCOC(=O)c1csc(NC(=O)c2csc(NC(=O)OC(C)(C)C)n2)n1 | 3.5 | –
9.6 µM | 102% | 98.1% | 82.8% | CCOC(=O)c1csc(NC(=O)c2csc(NC(C)=O)n2)n1 | 7.4 | –
– | 96.6% | 104% | 102% | Cc1nc(C(=O)Nc2nc(C(=O)O)cs2)cs1 | – | inhibition of growth at 5 µM [25]: 8.1%
